Source: PubChem
RAM network inh – inhibitors of the yeast RAM network, primary screen, dse1pr::URA3 reporter, 5-FOA selection; S. cerevisiae dse1pr::URA3 reporter, 5-FOA growth OD615, 2 d; analog-sensitive cbk1-as2 kinase mutant strain; inhibition, % at 50 µM; 190,000 compounds, 1.8% hits;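 active = inhibition above a set limit, 3 SD over mean compound inhibition, cut at about 8.4% in these data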;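 also: inhibition rescues growth on 5-FOA so higher OD means more RAM inhibition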
SDO1 yeast rescue – growth rescue of sdo1-depleted yeast, primary screen, S. cerevisiae, bone marrow failure model; 140,000 compounds, 0.21% hits; z-score at 10 µM; S. cerevisiae sdo1-depleted JHY4D growth rescue, OD600 30 h; active compounds read high; pdr5 snq2 efflux-pump mutant strain;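 active = z-score above 3 at both the 24 hr and the 30 hr optical density reads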
BB579 growth dn – growth inhibitors of yeast BB579 in restrictive medium, primary screen, yeast lifespan-shortening project, S. cerevisiae | OD615, 48 h | inhibition, % at 10 µM | 140,000 compounds, 0.51% hits;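 active = inhibition above a set limit, 3 SD over the mean compound inhibition, cut at about 44% in these data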
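Assay system – yeast BB579 (DeaD) · Dosing – single compound dose of 10 µM, 0.25% DMSO final · Detection – OD615 turbidity measurement · Buffer or medium – CSMM-D restrictive synthetic medium containing dextrose (glucose) · Benchmarks – positive control amphotericin B 10 µg/mL · Incubation – 48 h exposure, 30 °C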
Yeast lifespan up – compounds extending yeast replicative lifespan, primary screen, S. cerevisiae, OD615. S. cerevisiae growth with nicotinamide; deaD strain in restrictive glucose medium. inhibition of the nicotinamide effect, % at 10 µM. 130,000 compounds, 0.68% hits;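 active = inhibition above a set limit, placed 3 SD over the median of all compounds, cut at about 26% in these data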
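Test system – modified budding yeast, DeaD strain · Compound – single dose 10 µM compound, 0.25% DMSO · Times – culture preincubation 4 h, compound exposure 48 h, both 30 °C · Detection – optical density (absorbance) at 615 nm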
Numbers stand for hits; 0 = inactive; - = no result shown. A selection: hits, their analogues and other compounds. The true share with any hit is near 2.7%.

SMILES	RAM network inh	SDO1 yeast rescue	BB579 growth dn	Yeast lifespan up
CCN1/C(=C2\C(=O)N(C)C(=S)N2C)C=Cc2cc(OC)ccc21	0	0	0	0
CCOC(=O)c1ccc(NC(=O)c2ccc(CO)c(C(=O)NC3CCN(C(=O)OCC)CC3)c2)cc1	0	0	0	0
O=C(CCc1nnc(C2CCCCC2)o1)N1CCCCC1CCn1cccn1 (stereo not drawn)	0	-	-	-
Cc1occc1C(=O)NCCc1ccc(Cl)cc1	0	0	0	0
COC(=O)/C=C1\OC(c2ccccc2)=CC1=O	0	0	0	38.0
Cc1ccccc1CSc1nnc(C)n1N	0	0	0	0
Cc1ccc(NC(=O)Cn2cc(S(=O)(=O)c3ccc(F)cc3)c(=O)c3cc(F)ccc32)cc1	8.5	0	0	0
COc1ccc(-n2c(SCC3OCCO3)nc3c(sc(=S)n3-c3ccccc3)c2=O)cc1OC	8.6	-	-	-
Cc1ccc(C(=O)n2nnc3ccccc32)cc1[N+](=O)[O-]	0	0	0	32.0
CC(=O)N1CCN(C(=S)NCc2ccccc2)CC1	0	0	0	0
O=C(CN1CCN(c2ncc(C(F)(F)F)cc2Cl)CC1)NCCNc1ncc(C(F)(F)F)cc1Cl	0	0	93	0
Cn1c(C(C#N)C(=O)Cc2cccc3ccccc23)nc2ccccc21 (stereo not drawn)	0	0	0	0
Cc1ccccc1C(=O)Oc1ccc(Br)cc1C(=S)N1CCCC1	9.8	0	0	0
CCN(CC)S(=O)(=O)c1cccc(-c2nnc(SCC(=O)c3cc(C)n(C)c3C)o2)c1	0	0	0	0
CCCOC(=O)c1ccc(NC(=O)/C=C/c2cccs2)cc1	10.0	0	0	0
CC(=O)n1cc(C(C[N+](=O)[O-])SCCN)c2ccccc21 (stereo not drawn)	0	0	73	0
N#Cc1nc(-c2ccco2)oc1N1CCN(c2ccccc2)CC1	0	0	0	0
Cc1cc2ccccc2n1CCNC(=O)C(C)C	0	0	0	0
O=c1c2c([N+](=O)[O-])cc([N+](=O)[O-])cc2sn1-c1ccc(Br)cc1	0	0	45	0
CCn1c(O)c(N=N)c2ccccc21	0	-	-	-
Cc1ccc2nc(N3C(=O)C(O)=C(C(=O)c4ccco4)C3c3cccs3)sc2c1 (stereo not drawn)	0	0	0	61
Cc1ccc(O)c(C(=O)c2cc(C(=O)NCCc3ccccc3)c(=O)n(CCc3ccccc3)c2)c1	8.9	0	0	0
Cc1ccc(NC(=O)c2cc(C)n(-c3ccccc3)c2C)cc1	0	0	0	0
COc1ccc(C(C(=O)Nc2ccc(C(C)C)cc2)N(C)C(=O)c2ccc(=O)[nH]c2)cc1 (stereo not drawn)	9.0	-	-	-
CCc1cccc(NC(=O)c2cc(S(=O)(=O)N(C)C)ccc2N2CCCC2)c1	11	-	-	-
SMILES	RAM network inh	SDO1 yeast rescue	BB579 growth dn	Yeast lifespan up
COc1cc(N/N=C/c2ccccc2O)ncn1	0	0	0	0
O=C1c2cccc3c([N+](=O)[O-])ccc(c23)C(=O)N1c1ccccn1	0	0	0	0
CCCn1c(=O)c(C(=O)NCc2ccncc2)c(O)c2ccccc21	0	0	0	27.9
CCOc1ccc(-n2c(C)cc(C(=O)NS(=O)(=O)c3ccc(C)cc3)c2C)cc1	0	0	0	0
NNC(=O)CN1C(c2ccc(Cl)cc2)=Nc2ccc(Br)cc2C1c1ccccc1 (stereo not drawn)	0	0	0	0
COc1ccccc1CN(C(=O)CCl)C(C(=O)NC1CCCCC1)c1ccncc1 (stereo not drawn)	0	0	0	0
Cc1nn(Cc2ccccc2)c(C)c1NC(=O)c1cc(-c2ccco2)on1	0	0	0	0
Clc1ccccc1CSc1cc2c(nn1)-c1ccccc1CC2	10	0	0	0
O=C(COc1ccccc1)Nc1ccc(OC(F)(F)C(F)F)c(NC(=O)COc2ccccc2)c1	9.8	0	0	0
O=C(COC(=O)/C=C/c1ccccc1Cl)NCCc1ccc(Cl)cc1Cl	8.6	0	0	0
CCOc1ccc2nc(NCCNC(=O)Nc3cccc(C)c3)c(C#N)cc2c1	0	0	0	0
CC(=O)Oc1ccc2ccccc2c1C(NC(=O)Cc1ccccc1)c1ccccc1 (stereo not drawn)	9.6	0	0	0
CC1=C(C)CC(C(=O)c2ccc(C)cc2)C(C(=O)O)C1 (stereo not drawn)	0	0	0	30
O=C(NCc1ccc2c(c1)OCO2)c1c[nH]c2ccc(S(=O)(=O)N3CCOCC3)cc2c1=O	0	0	0	0
c1ccc(-c2ccc(OCCCn3cncn3)cc2)cc1	0	0	80	0
Cc1cc(SCC(=O)c2cc3ccccc3o2)nc2ccccc12	11.0	0	0	0
O=S(=O)(c1cccs1)N1CCN(Cc2nc3ccccc3s2)CC1	0	0	0	0
COc1ccc(/C=C(\CC(=O)O)c2nc3ccccc3o2)cc1	9.6	-	-	-
CS(=O)(=O)c1nc(-c2ccccc2)cc(C(F)(F)F)n1	0	0	0	75
CC1CCN(c2nc(/C=C/c3ccccc3)nc3ccccc23)CC1	0	0	91.2	0
C/C(=C\c1ccccc1)C(=O)n1nnc2ccccc21	0	0	0	0
COc1ncccc1-c1nnn(-c2ccc(Cl)c(Cl)c2)n1	8.8	-	-	-
CCN(CC)CCN1C(=O)C(=O)/C(=C(/O)c2ccc(F)cc2)C1c1cccnc1 (stereo not drawn)	0	0	0	0
COc1cccc(-c2cc(C(=O)Nc3ccccc3SC)no2)c1	0	0	0	0
CC1(CC(=O)N/N=C/c2cc(Br)c(O)cc2O)OCCO1	0	0	0	0
SMILES	RAM network inh	SDO1 yeast rescue	BB579 growth dn	Yeast lifespan up
O=S(=O)(c1ccc(Cl)s1)N1CCC(Cc2ccccc2)CC1	8.9	0	0	0
O=[N+]([O-])c1c(C(Cl)Cl)nn(-c2ccccc2)c1N1CCCC1	0	0	0	45
O=C(/C=C/c1ccccc1)Nc1nc(-c2ccncc2)cs1	0	-	-	-
COc1cc(NC(=S)NC(=O)C(C)C)ccc1NC(=O)c1cc2ccccc2o1	9.5	-	-	-
CC1C/C(=N\NC(=O)CCc2ccc(S(=O)(=O)N3CCOCC3)cc2)CC(C)(C)C1 (stereo not drawn)	0	0	0	0
CC(=O)Nc1ccc(NC2=Nc3ccccc3N3C2=Nc2c(c(C)nn2-c2ccccc2)C3c2ccccc2)cc1 (stereo not drawn)	9.4	0	0	0
O=C(NCCSc1c(-c2ccccc2)[nH]c2ccccc12)c1cc2ccccc2oc1=O	0	0	0	0
O=C(NCc1cccs1)c1nn2cccnc2c1Cl	0	0	0	0
CC1(C)COC2(OC1)C(=O)Nc1ccccc12	0	-	-	-
CCSc1oc(-c2cccs2)nc1S(=O)(=O)c1ccccc1	0	0	0	0
O=C(Oc1ccccc1/C=C\C(=O)c1cc2ccccc2o1)c1cccc(F)c1	10	0	0	0
COC(=O)CSc1nc(C)c(C)c(C)c1C(N)=O	0	-	-	-
COc1c(Cl)cc(C(=O)Nc2ccccc2-c2ccccc2)cc1Cl	8.7	0	0	0
